Reference: ChEMBL document CHEMBL1157291, “Discovery of bacterial fatty acid synthase inhibitors from a Phoma species as antimicrobial agents using a new antisense-based strategy” (J Nat Prod, 2006)
Values after ≈ are worked out from the molar mass of the structure shown.

How the values were obtained:
[1] = Inhibition of Staphylococcus aureus FAS2
Summary of the method: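 Partially purified S. aureus protein containing all FAS enzymes (1.26 µg) was preincubated 20 min at room temperature with serial dilutions of compound. Reactions were started with [2-14C]malonyl-CoA (4 µM final), run 90 min at 37 °C, stopped with perchloric acid, and read by scintillation in phospholipid-coated flash plates. IC50 was determined.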

[2] = tested on: Staphylococcus aureus; test: Antimicrobial activity against Staphylococcus aureus RN450 transfected with plasmid SI-1941 bearing antisense to FabF assessed as drug level at which a zone formation after 18 hrs; format: functional
Summary of the method: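 Agar two-plate differential sensitivity assay: S. aureus RN450 carrying fabF antisense plasmid, with a vector-only control strain. Overnight LB cultures with 34 µg/mL chloramphenicol at 37 °C were inoculated 1:1000 (of OD 3.0) into LB agar with 0.2% glucose and 15 µg/mL chloramphenicol, plus 50 mM xylose for the antisense strain only. Samples were added to wells and incubated 18 h at 37 °C. MDC is the lowest 2-fold dilution giving a zone in the sensitive strain with a 5 mm zone differential over the control strain.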

[3] = tested on: Staphylococcus aureus; test: Antimicrobial activity against Staphylococcus aureus MB2865 after 20 hrs; format: functional
Summary of the method: (§1)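 MIC determination: cells inoculated at 10^5 CFU/mL, incubated at 37 °C for 20 h with 2-fold serial dilutions of compound in growth medium; MIC taken as lowest concentration inhibiting growth.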

[4] = tested on: Staphylococcus aureus; test: Antimicrobial activity against methicillin-resistant Staphylococcus aureus COL after 20 hrs; format: functional; summary of the method: as §1
[5] = tested on: Enterococcus faecium; test: Antimicrobial activity against vancomycin-resistant Enterococcus faecium CL5791 after 20 hrs; format: functional; summary of the method: as §1
[6] = tested on: Escherichia coli; test: Antimicrobial activity against wild type Escherichia coli after 20 hrs; format: functional
Summary of the method: (§2)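 Broth MIC: cells at 10^5 CFU/mL were incubated at 37 °C for 20 h with 2-fold serial dilutions of compound in growth medium. The MIC was taken as the lowest concentration inhibiting growth.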

[7] = tested on: Enterococcus faecalis; test: Antimicrobial activity against vancomycin-sensitive Enterococcus faecalis CL8516 after 20 hrs; format: functional; summary of the method: as §2
[8] = tested on: Escherichia coli; test: Antimicrobial activity against envA transfected Escherichia coli after 20 hrs; format: functional; summary of the method: as §2

Compound	IC50 [1] [µg/mL]	Activity [2] [µg/mL]	MIC [3] [µg/mL]	MIC [4] [µg/mL]	MIC [5] [µg/mL]	MIC [6] [µg/mL]	MIC [7] [µg/mL]	MIC [8] [µg/mL]
C/C=C/C/C=C/CCC(=O)[C@H]1O[C@H]1C(N)=O [CERULENIN]	1.5 (≈ 6.72 µM)	32	64 (≈ 287 µM)	–	–	–	–	–
CCC(O)C#CC#CC=C=CCCCCC(=O)O (configuration not stated) [PHOMALLENIC ACID A]	22 (≈ 89.3 µM)	0.63	250 (≈ 1010 µM)	250 (≈ 1010 µM)	> 250	> 250	> 250	31.3 (≈ 127 µM)
CCCC#CC#CC=C=CCCCCCCC(=O)O [PHOMALLENIC ACID B]	3.4 (≈ 13.2 µM)	0.31	7.8 (≈ 30.2 µM)	12.5 (≈ 48.4 µM)	> 100	> 100	> 100	25 (≈ 96.8 µM)
CCCC#CC#CC=C=CCCCCCCCC(=O)O [PHOMALLENIC ACID C]	0.77 (≈ 2.83 µM)	0.15	3.9 (≈ 14.3 µM)	3.9 (≈ 14.3 µM)	> 100	> 100	> 100	12.5 (≈ 45.9 µM)
C=C/C(C)=C/[C@@]1(C)SC(=O)C(C)=C1O [THIOLACTOMYCIN]	–	–	–	64 (≈ 304 µM)	> 250	> 250	> 250	> 250
